This is an account of results in ChEMBL document CHEMBL4765247, “Novel mouse GABA uptake inhibitors with enhanced inhibitory activity toward mGAT3/4 and their effect on pain threshold in mice” (Eur J Med Chem, 2020).

Bounds are passed on as bounds.

Data set [1] concerns the target T1, Sodium- and chloride-dependent GABA transporter 1 (Mus musculus, UniProt P31648). Kind of data set: Displacement of unlabelled NO711 from mouse GAT1 expressed in HEK293 cells measured after 40 mins of incubation by LC-ESI-MS-MS method.
Data set [2] deals with T1, Sodium- and chloride-dependent GABA transporter 1. Kind of data set: Inhibition of mouse GAT1 expressed in HEK293 cell line assessed as inhibition of [3H]GABA uptake measured after 35 mins by liquid scintillation method. It counts as cell-based. The procedure, abridged: (§1)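 Otherwise, the remaining uptake at 100 µM is reported as a percentage. Values without SEM come from a single triplicate experiment.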

Data set [3] deals with T2, GABA transporter 4 (Mus musculus, UniProt P31650).
T2 sequence (P31650 whole entry): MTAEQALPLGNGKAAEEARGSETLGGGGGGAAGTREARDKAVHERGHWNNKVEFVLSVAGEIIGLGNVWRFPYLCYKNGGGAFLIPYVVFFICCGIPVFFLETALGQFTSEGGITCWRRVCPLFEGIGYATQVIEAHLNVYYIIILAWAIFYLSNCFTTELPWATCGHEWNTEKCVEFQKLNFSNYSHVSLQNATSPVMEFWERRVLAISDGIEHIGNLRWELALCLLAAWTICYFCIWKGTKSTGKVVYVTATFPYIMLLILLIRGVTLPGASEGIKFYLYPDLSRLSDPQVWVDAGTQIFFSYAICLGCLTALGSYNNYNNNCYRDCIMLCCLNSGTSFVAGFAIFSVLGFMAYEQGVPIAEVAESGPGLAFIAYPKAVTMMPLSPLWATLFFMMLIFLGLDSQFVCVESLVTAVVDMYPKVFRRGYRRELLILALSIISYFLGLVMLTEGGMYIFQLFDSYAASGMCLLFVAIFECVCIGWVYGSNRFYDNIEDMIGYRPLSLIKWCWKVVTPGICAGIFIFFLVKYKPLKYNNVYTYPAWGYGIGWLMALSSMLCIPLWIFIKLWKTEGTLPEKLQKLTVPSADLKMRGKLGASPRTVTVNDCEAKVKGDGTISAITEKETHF
Kind of data set: Inhibition of mouse GAT4 expressed in HEK293 cell line assessed as inhibition of [3H]GABA uptake measured after 35 mins by liquid scintillation method. The format is cell-based. The procedure, abridged:
as §1

Data set [4] concerns the target T1, Sodium- and chloride-dependent GABA transporter 1. Kind of data set: Inhibition of mouse GTA 1 receptor.
Data set [5] concerns the target T3, GABA transporter 3 (Mus musculus, UniProt P31649).
T3 sequence (P31649 whole entry): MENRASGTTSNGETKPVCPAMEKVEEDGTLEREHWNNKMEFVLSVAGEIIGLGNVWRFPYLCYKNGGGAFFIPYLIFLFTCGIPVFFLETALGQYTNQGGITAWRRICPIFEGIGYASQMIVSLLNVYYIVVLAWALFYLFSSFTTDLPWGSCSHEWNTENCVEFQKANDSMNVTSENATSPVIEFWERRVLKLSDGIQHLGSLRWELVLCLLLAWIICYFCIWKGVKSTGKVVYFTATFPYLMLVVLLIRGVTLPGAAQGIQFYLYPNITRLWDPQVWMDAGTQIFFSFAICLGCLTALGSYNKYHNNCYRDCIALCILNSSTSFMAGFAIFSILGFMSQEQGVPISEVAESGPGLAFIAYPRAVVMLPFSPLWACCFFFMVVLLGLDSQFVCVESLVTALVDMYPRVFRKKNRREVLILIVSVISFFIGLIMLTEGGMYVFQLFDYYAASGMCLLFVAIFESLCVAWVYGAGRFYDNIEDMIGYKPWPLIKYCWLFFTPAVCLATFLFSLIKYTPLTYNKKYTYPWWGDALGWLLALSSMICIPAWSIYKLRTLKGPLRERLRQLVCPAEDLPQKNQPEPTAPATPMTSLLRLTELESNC
Kind of data set: Inhibition of mouse GTA 3 receptor.

Data set [6] addresses T2, GABA transporter 4. Kind of data set: Inhibition of mouse GTA4 receptor.
A short description of data set [7]: Lipophilicity, logP of the compound by UPLC-MS method. It counts as physicochemical. The following applies: octanol/water; read-out: logP. The essentials:
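LogP measured by UPLC on a BEH C18 column (2.1 × 100 mm, 1.7 µm, with C18 pre-column) coupled to an ESI tandem quadrupole MS. The method was calibrated with reference compounds of established logP values.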

Data set [8] concerns the target Sodium- and chloride-dependent GABA transporter 1 (Mus musculus) (UniProt P31648). Kind of data set: Displacement of [3H]NO711 from mouse GAT1 expressed in HEK293 cells at 100 uM measured after 40 mins of incubation by LC-ESI-MS-MS method. It counts as cell-based. Conditions: in the assay text read “NO711” for “[3H]NO711”. The essentials:
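Competitive MS Binding Assay for mGAT1 using NO-711 as a nonlabeled marker, quantified by LC–ESI–MS–MS. Compounds were screened at 100 µM. […] Otherwise, the percentage of remaining binding at 100 µM is given.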

For data set [9] the target is unchanged. Kind of data set: Inhibition of mouse GAT1 expressed in HEK293 cell line assessed as inhibition of [3H]GABA uptake at 100 uM measured after 35 mins by liquid scintillation method; values are per cent of control.

In turn, `Cc1ccc(CNC(=O)C(CO)N(C)CCC=C(c2sccc2C)c2sccc2C)cc1` (stereo not given) had a Ki in data set [1] of 38.9 µM. Also, the IC50 in data set [2] was 20 µM; in data set [3], 9.55 µM.

For the compound `NCCC(=O)O` [BETA-ALANINE], the figures for the IC50 in [4], in data set [5] and in [6] were 2950 µM, 66.1 µM and 110 µM, respectively.

As to `Cc1ccsc1C(=CCCN(C)C(CO)C(=O)NCc1ccc(F)cc1)c1sccc1C` (stereo not given), the Ki in data set [1] was 51.3 µM. In addition, the results for the IC50 in data set [2] and in [3] were 15.1 µM and 17 µM, respectively. Also, in [7], the logP was 6.45.

As to `Cc1ccsc1C(=CCCN(C)C(CC(C)O)C(=O)NCc1ccccc1Cl)c1sccc1C` (racemic; form 1), the residual activity came out at 85% in data set [8] and 51% in data set [9].

Consider `Cc1ccsc1C(=CCCN(C)C(CC(C)O)C(=O)NCc1ccccc1Cl)c1sccc1C` (racemic; form 2), for which the residual activity in data set [8] turned out to be 88%; in [9], 47%.

For the compound `COc1ccc(C(OCCN2CCC[C@@H](C(=O)O)C2)(c2ccc(OC)cc2)c2ccc(OC)cc2C)cc1`, the concentration for half-maximal inhibition (IC50) in [4] is 64.6 µM; in data set [5] it was 14.1 µM; in [6] it was 1.66 µM.

Consider `O=C1Nc2ccc(-c3cccs3)cc2C1=O`, for which the IC50 in data set [4] was more than 1000 µM; in [5], 182 µM; in data set [6], 6.31 µM.

As for `Cc1ccsc1C(=CCCN(C)[C@@H]1CCc2onc(O)c2C1)c1sccc1C`, the IC50 in data set [4] was 7.08 µM; in [5] it was more than 302 µM; in data set [6] it was more than 302 µM.

Take `Cc1ccsc1C(=CCCN(C)C(CC(C)O)C(=O)NCc1ccc(Cl)cc1)c1sccc1C` (stereo in doubt): the residual activity in data set [8] was determined as 90%; in data set [9] it was 63%.

`CN(CCC=C(c1ccccc1)c1ccccc1)C(CCN)C(=O)NCc1ccccc1Cl` (stereo not given): the IC50 in [5] is 10 µM.

As for `Cc1ccsc1C(=CCCN(C)[C@H]1CCc2onc(O)c2C1)c1sccc1C`, the IC50 in [4] is 7.08 µM; in data set [5], more than 302 µM; in [6], more than 302 µM.

`Cc1ccsc1C(=CCCN(C)[C@@H](CCO)C(=O)NCc1ccccc1Cl)c1sccc1C` gave a Ki in data set [1] of 38 µM.
